Laboratory results as given in ChEMBL document CHEMBL5724801, “EUbOPEN Chemogenomics Library - Multiplex” (2024).
Where “and” joins values, the source holds several entries; their conditions need not be identical. Equal entries are not always repeated.

System: Fibroblast
Test: Multiplex assay against human fibroblast
Assay type: toxicity, cell-based
How it was run: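 On a CQ1 microscope at 37°C and 5% CO2, live cells were imaged after compound addition. They had been stained at seeding with Hoechst33342, BioTracker Green Microtubule Cytoskeleton Dye, MitoTracker Red and Annexin V Alexa Fluor 680. CellPathfinder machine-learning gating assigned cells to Hoechst high-intensity objects or normal cells, normal cells to healthy, pyknosed or fragmented nuclei, and pyknosed cells to mitotic or apoptotic. Tubulin, mitochondrial-mass and membrane-permeability phenotypes are per cents of healthy-nucleus cells.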

[1] = 12 h, 1 µM, compound concentration 1 uM
[2] = 12 h, 10 µM, compound concentration 10 uM
[3] = 24 h, 1 µM, compound concentration 1 uM
[4] = 24 h, 10 µM, compound concentration 10 uM
[5] = 48 h, 1 µM, compound concentration 1 uM
[6] = 48 h, 10 µM, compound concentration 10 uM

Cc1noc(C)c1-c1cnc2c(-c3ccc(C(=O)O)cc3)cn([C@@H](C)c3ccccn3)c2c1 [PLX-51107]
Population Apoptotic (%) [1]: 4.44% and 12.9% | Population Fragmented Nuclei (%) [1]: 10.26% and 3.93% | Population Healthy Nuclei (%) [1]: 66.67% and 82.53% | Population Hoechst High Intensity Objects (%) [1]: 0% | Population Membrane Permeable-Phenotype (%) [1]: 4.62% and 1.06% | Population Mitochondria Different-Phenotype (%) [1]: 10% and 6.88% | Population Mitotic Cells (%) [1]: 95.56% and 87.1% | Population Normal (%) [1]: 100% | Population Pyknosed Nuclei (%) [1]: 23.08% and 13.54% | Population Tubulin-Different-Phenotype (%) [1]: 11.54% and 14.81% | Total Cell Count [1]: 195 and 229 | Population Apoptotic (%) [2]: 16.13% and 16.67% | Population Fragmented Nuclei (%) [2]: 6.25% and 5.33% | Population Healthy Nuclei (%) [2]: 78.85% and 82.38% | Population Hoechst High Intensity Objects (%) [2]: 0% | Population Membrane Permeable-Phenotype (%) [2]: 4.27% and 2.99% | Population Mitochondria Different-Phenotype (%) [2]: 12.8% and 10.95% | Population Mitotic Cells (%) [2]: 83.87% and 83.33% | Population Normal (%) [2]: 100% | Population Pyknosed Nuclei (%) [2]: 14.9% and 12.3% | Population Tubulin-Different-Phenotype (%) [2]: 14.63% and 21.89% | Total Cell Count [2]: 208 and 244 | Population Fragmented Nuclei (%) [3]: 8.57% and 3.9% | Population Healthy Nuclei (%) [3]: 78.1% and 88.31% | Population Hoechst High Intensity Objects (%) [3]: 0% | Population Membrane Permeable-Phenotype (%) [3]: 2.44% and 0.98% | Population Mitochondria Different-Phenotype (%) [3]: 4.88% and 3.43% | Population Mitotic Cells (%) [3]: 82.14% and 94.44% | Population Normal (%) [3]: 100% | Population Pyknosed Nuclei (%) [3]: 13.33% and 7.79% | Population Tubulin-Different-Phenotype (%) [3]: 7.32% and 10.29% | Total Cell Count [3]: 210 and 231 | Population Apoptotic (%) [4]: 20% and 14.81% | Population Fragmented Nuclei (%) [4]: 7.04% and 7.47% | Population Healthy Nuclei (%) [4]: 85.43% and 81.33% | Population Hoechst High Intensity Objects (%) [4]: 0% | Population Membrane Permeable-Phenotype (%) [4]: 3.53% and 2.04% | Population Mitochondria Different-Phenotype (%) [4]: 11.18% and 6.63% | Population Mitotic Cells (%) [4]: 80% and 85.19% | Population Normal (%) [4]: 100% | Population Pyknosed Nuclei (%) [4]: 7.54% and 11.2% | Population Tubulin-Different-Phenotype (%) [4]: 12.94% and 15.31% | Total Cell Count [4]: 199 and 241 | Population Apoptotic (%) [5]: 30% | Population Fragmented Nuclei (%) [5]: 11.06% and 8.8% | Population Healthy Nuclei (%) [5]: 84.13% and 87.2% | Population Hoechst High Intensity Objects (%) [5]: 0% | Population Membrane Permeable-Phenotype (%) [5]: 0.57% and 3.67% | Population Mitotic Cells (%) [5]: 70% | Population Normal (%) [5]: 100% | Population Pyknosed Nuclei (%) [5]: 4.81% and 4% | Population Tubulin-Different-Phenotype (%) [5]: 4.57% and 11.93% | Total Cell Count [5]: 208 and 250 | Population Apoptotic (%) [6]: 28.57% and 50% | Population Fragmented Nuclei (%) [6]: 7% and 9.25% | Population Healthy Nuclei (%) [6]: 86% and 83.7% | Population Hoechst High Intensity Objects (%) [6]: 0% | Population Membrane Permeable-Phenotype (%) [6]: 3.49% and 1.05% | Population Mitotic Cells (%) [6]: 71.43% and 50% | Population Normal (%) [6]: 100% | Population Pyknosed Nuclei (%) [6]: 7% and 7.05% | Population Tubulin-Different-Phenotype (%) [6]: 10.47% and 9.47% | Total Cell Count [6]: 200 and 227

Cl.c1ccc2c(c1)CCC[C@H]2Nc1nc2ccccc2[nH]1
Population Apoptotic (%) [1]: 11.32% and 10.42% | Population Fragmented Nuclei (%) [1]: 9.36% and 5.1% | Population Healthy Nuclei (%) [1]: 64.53% and 70.41% | Population Hoechst High Intensity Objects (%) [1]: 0% | Population Membrane Permeable-Phenotype (%) [1]: 6.11% and 2.17% | Population Mitochondria Different-Phenotype (%) [1]: 6.87% and 9.42% | Population Mitotic Cells (%) [1]: 88.68% and 89.58% | Population Normal (%) [1]: 100% | Population Pyknosed Nuclei (%) [1]: 26.11% and 24.49% | Population Tubulin-Different-Phenotype (%) [1]: 18.32% and 18.12% | Total Cell Count [1]: 203 and 196 | Population Apoptotic (%) [2]: 5% and 13.89% | Population Fragmented Nuclei (%) [2]: 8.94% and 7.57% | Population Healthy Nuclei (%) [2]: 46.37% and 72.97% | Population Hoechst High Intensity Objects (%) [2]: 0% | Population Membrane Permeable-Phenotype (%) [2]: 8.43% and 2.96% | Population Mitochondria Different-Phenotype (%) [2]: 10.84% and 15.56% | Population Mitotic Cells (%) [2]: 95% and 86.11% | Population Normal (%) [2]: 100% | Population Pyknosed Nuclei (%) [2]: 44.69% and 19.46% | Population Tubulin-Different-Phenotype (%) [2]: 24.1% and 30.37% | Total Cell Count [2]: 179 and 185 | Population Apoptotic (%) [3]: 11.36% and 6.25% | Population Fragmented Nuclei (%) [3]: 6.72% and 4.74% | Population Healthy Nuclei (%) [3]: 74.79% and 78.42% | Population Hoechst High Intensity Objects (%) [3]: 0% | Population Membrane Permeable-Phenotype (%) [3]: 4.49% and 2.01% | Population Mitochondria Different-Phenotype (%) [3]: 8.43% and 5.37% | Population Mitotic Cells (%) [3]: 88.64% and 93.75% | Population Normal (%) [3]: 100% | Population Pyknosed Nuclei (%) [3]: 18.49% and 16.84% | Population Tubulin-Different-Phenotype (%) [3]: 17.98% and 10.07% | Total Cell Count [3]: 238 and 190 | Population Apoptotic (%) [4]: 6.56% and 11.11% | Population Fragmented Nuclei (%) [4]: 8.38% and 10.7% | Population Healthy Nuclei (%) [4]: 57.54% and 74.87% | Population Hoechst High Intensity Objects (%) [4]: 0% | Population Membrane Permeable-Phenotype (%) [4]: 2.91% and 1.43% | Population Mitochondria Different-Phenotype (%) [4]: 13.59% and 7.86% | Population Mitotic Cells (%) [4]: 93.44% and 88.89% | Population Normal (%) [4]: 100% | Population Pyknosed Nuclei (%) [4]: 34.08% and 14.44% | Population Tubulin-Different-Phenotype (%) [4]: 35.92% and 30.71% | Total Cell Count [4]: 179 and 187 | Population Apoptotic (%) [5]: 7.14% and 20% | Population Fragmented Nuclei (%) [5]: 7.17% and 4.5% | Population Healthy Nuclei (%) [5]: 87.25% and 88% | Population Hoechst High Intensity Objects (%) [5]: 0% | Population Membrane Permeable-Phenotype (%) [5]: 0.91% and 2.27% | Population Mitochondria Different-Phenotype (%) [5]: 9.13% and 3.98% | Population Mitotic Cells (%) [5]: 92.86% and 80% | Population Normal (%) [5]: 100% | Population Pyknosed Nuclei (%) [5]: 5.58% and 7.5% | Population Tubulin-Different-Phenotype (%) [5]: 5.48% and 13.64% | Total Cell Count [5]: 251 and 200 | Population Apoptotic (%) [6]: 21.05% and 50% | Population Fragmented Nuclei (%) [6]: 12.39% and 11.11% | Population Healthy Nuclei (%) [6]: 78.9% and 84.44% | Population Hoechst High Intensity Objects (%) [6]: 0% | Population Membrane Permeable-Phenotype (%) [6]: 1.74% and 4.21% | Population Mitochondria Different-Phenotype (%) [6]: 6.4% and 3.68% | Population Mitotic Cells (%) [6]: 78.95% and 50% | Population Normal (%) [6]: 100% | Population Pyknosed Nuclei (%) [6]: 8.72% and 4.44% | Population Tubulin-Different-Phenotype (%) [6]: 19.19% and 32.11% | Total Cell Count [6]: 218 and 225
